LYPLA1 inh – blocks human lysophospholipase 1, a PME1 counter-screen. inhibition, % at 5.9 µM. AID 2174. O75608. 0.16% of 320,000 active. recombinant LYPLA1, FP-Rh probe fluorescence polarization;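 active = inhibition above the mean of all tested compounds plus 3 SD, set per campaign, cut at about 14% in these data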;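 note: inhibitors block serine hydrolase probe labeling of LYPLA1 so polarization falls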
PAD4 FP inh – PAD4 (human) enzyme inhibition; recombinant PAD4, RCA probe fluorescence polarization; inhibition, % at 6.36 µM; 0.41% of 330,000 active;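 active = percent inhibition above a cutoff equal to the mean of all tested compounds plus 3 SD, cut at about 15% in these data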
LYPLA2 inh – LYPLA2 (human) inhibition in PME1 counter-screen | recombinant LYPLA2, FP-Rh probe fluorescence polarization | inhibition, % at 5.9 µM | AID 2177 | O95372 | 0.38% of 320,000 active;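 active = inhibition above the screen-wide mean plus 3 SD, limit set per campaign, cut at about 26% in these data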
Fam108B inh – Fam108B inhibition, counter-screen for RBBP9 inhibitors; recombinant Fam108B, FP-Rh probe fluorescence polarization; inhibition, % at 9.51 µM; 0.33% of 300,000 active; AID 1947;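 active = inhibition above the screen mean inhibition plus 3 SD, computed separately per campaign, cut at about 18% in these data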;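 note: inhibitors lower polarization as less probe binds the enzyme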
PME-1 primary – PME-1 (human) inhibition | Q9Y570 | recombinant PME-1, FP-Rh probe fluorescence polarization | inhibition, % at 5.9 µM | 0.53% of 320,000 active | AID 2130;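 active = inhibition above the campaign mean of all compounds plus 3 SD, cut at about 26% in these data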;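 note: competitive labeling of PME-1 active site by serine hydrolase directed probe; inhibitors block probe labeling so polarization falls and inhibition rises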
Target sequence (Q9Y570 whole entry, looked up): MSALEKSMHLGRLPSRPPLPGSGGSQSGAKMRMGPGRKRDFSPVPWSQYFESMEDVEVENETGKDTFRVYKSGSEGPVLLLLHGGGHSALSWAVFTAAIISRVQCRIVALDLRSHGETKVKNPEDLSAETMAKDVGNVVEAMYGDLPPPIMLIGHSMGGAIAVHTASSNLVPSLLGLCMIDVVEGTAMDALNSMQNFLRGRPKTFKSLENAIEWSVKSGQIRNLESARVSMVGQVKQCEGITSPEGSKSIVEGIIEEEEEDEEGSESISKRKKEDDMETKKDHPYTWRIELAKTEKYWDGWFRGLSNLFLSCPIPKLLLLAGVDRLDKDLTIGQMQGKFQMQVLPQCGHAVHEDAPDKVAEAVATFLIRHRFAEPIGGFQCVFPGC
RBBP9 inhibitor – inhibitors of human serine hydrolase RBBP9; recombinant RBBP9, FP-Rh probe fluorescence polarization; inhibition, % at 7.94 µM; 0.2% of 220,000 active;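 active = inhibition above the campaign mean of all tested compounds plus 3 SD, cut at about 14% in these data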
Target sequence (O75884 whole entry, looked up): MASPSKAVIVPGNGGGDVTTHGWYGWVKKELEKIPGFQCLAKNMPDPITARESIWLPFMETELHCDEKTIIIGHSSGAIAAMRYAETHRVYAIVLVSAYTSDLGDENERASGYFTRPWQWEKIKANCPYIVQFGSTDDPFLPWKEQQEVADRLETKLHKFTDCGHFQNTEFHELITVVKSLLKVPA
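Measured by: FP readout at 525/598 nm; material: recombinant human RBBP9; also added: Serine-hydrolase probe FP-Rh, 375 nM pre-mixing; medium: Tris buffer pH 8.0, NaCl, Pluronic; replication: one well per compound; doses: one concentration, 7.94 µM nominal, 0.794% DMSO; timing: preincubation 30 min plus labeling 45 min at 25 °C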
PAD4 confirm – confirmation of human PAD4 inhibitors | shares compounds with PAD4 FP inh | recombinant PAD4, RCA probe fluorescence polarization | inhibition, % at 6.36 µM | 28% of 1,200 active | AID 488796;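 active = mean inhibition across replicates above the hit cutoff set by the earlier primary screen, cut at about 15% in these data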;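 note: inhibitors block active-site labeling by the probe so polarization falls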
Large screens that a line does not name were inactive (follow-up assays come after a bar, where shown). Only some compounds are listed: those with a hit (about 1.3% of all), similar ones and a draw of the others.

Cc1ccc(S(=O)(=O)CCSc2cccc(C(=O)Nc3ccccc3C(=O)O)c2)cc1	PAD4 FP inh 19, PME-1 primary 36 | PAD4 confirm 36
CC(C)Oc1ccc(C2NC(=O)c3ccccc3O2)cc1 (stereo not drawn)	none (no result: RBBP9 inhibitor)
C=CCn1c(SCC(=O)NC2CC2)nnc1C1CC1	none (no result: RBBP9 inhibitor)
CC(C(=O)O)C(=O)O	PAD4 FP inh 39 (no result: RBBP9 inhibitor) | PAD4 confirm inactive
CCC(CC)c1nnc(NC(=O)CN2C(=O)NC3(CCCC3)C2=O)s1	none (no result: RBBP9 inhibitor)
COc1ccc(-n2sc3ccc(F)cc3c2=O)cc1	PAD4 FP inh 31 (no result: Fam108B inh, RBBP9 inhibitor) | PAD4 confirm 30
O=C(N/N=C\c1ccc(-c2ccccc2[N+](=O)[O-])o1)C1COc2cc3ccccc3cc2O1 (stereo not drawn)	PAD4 FP inh 17 | PAD4 confirm inactive
O=C(O)c1ccccc1O	none
COc1ccc(-c2cc(C(=O)N3CCCCCC3)c3ccccc3n2)c(OC)c1	PAD4 FP inh 16 (no result: RBBP9 inhibitor) | PAD4 confirm 49
CS(=O)(=O)c1cccc(C(=O)Nc2cccc(-c3nc4ccccc4[nH]3)c2)c1	PAD4 FP inh 20 (no result: RBBP9 inhibitor) | PAD4 confirm 16
CC(=O)NN1C(=O)c2ccc3c4c(ccc(c24)C1=O)C(=O)N(NC(C)=O)C3=O	PAD4 FP inh 136 (no result: RBBP9 inhibitor) | PAD4 confirm 143
CN1c2ccccc2N(C)C1(C)c1ccccc1	none
Cc1ccc(C=Nc2cccnc2N)cc1	PAD4 FP inh 15 | PAD4 confirm inactive
O=C(O)C1=C[C@H](c2cccs2)C[C@H](OCc2ccc(CO)cc2)O1	none (no result: RBBP9 inhibitor)
COC(=O)N/N=C1/C/C(=N\NC(=O)OC)c2ccccc21	PAD4 FP inh 21 | PAD4 confirm inactive
Cc1[nH][nH]c(=O)c1C(c1ccc(-c2cccc(Cl)c2)o1)c1c(C)[nH][nH]c1=O	PAD4 FP inh 44 | PAD4 confirm 36
CC1(c2ccc([N+](=O)[O-])cc2)Nc2ccccc2S1 (stereo not drawn)	PAD4 FP inh 17 (no result: RBBP9 inhibitor) | PAD4 confirm inactive
Cc1ccc(C2C(C#N)=C(N)Oc3n[nH]c(-c4cccnc4)c32)o1 (stereo not drawn)	none
O=C(CS)Nc1ccc2ccccc2c1	PAD4 FP inh 28 | PAD4 confirm inactive
CN(C1CCCCC1)S(=O)(=O)c1ccc2c(c1)c(=O)c(C(=O)NCCCN1CCCC1)cn2C	none
CN(C)S(=O)(=O)c1cccc(NC(=O)CCCc2nc3ccccc3c(=O)[nH]2)c1	PAD4 FP inh 29 (no result: RBBP9 inhibitor) | PAD4 confirm inactive
COc1ccc(NC(=S)N/N=C2\CC(C)(C)Oc3ccc(OC)cc32)cc1	none
COc1ccc(NC(=O)C2CC(=O)N(CCc3ccc(Cl)cc3)C2)cc1 (stereo not drawn)	none (no result: RBBP9 inhibitor)
COc1cccc(/C=c2\s/c(=C/C(=O)c3ccc(C)cc3)[nH]c2=O)c1OC	none
Cc1cc2nc3c(=O)[nH]c(=S)[nH]c3nc2cc1NC(=O)C(F)(F)F	PAD4 FP inh 41 (no result: RBBP9 inhibitor) | PAD4 confirm 39
CCOC(=O)C1=C(c2cccc(Oc3ccccc3)c2)NC(=S)NC1C (stereo not drawn)	none
COc1cc2c(cc1NC(=O)c1ccncc1)oc1ccccc12	none
Cc1c(Cl)cccc1NC(=O)CSc1nc2ncc(Cl)cc2[nH]1	none (no result: RBBP9 inhibitor)
COC(=O)[C@@H]1C[C@]2(OC(=O)c3ccccc3)C=CC(=O)C[C@@H]2N1C(=O)OCc1ccccc1	PAD4 FP inh 19 | PAD4 confirm 22
CC(=O)c1ccc(S(=O)c2ccccc2)cc1 (stereo not drawn)	none
COc1cc(OC)c(OC)cc1/C=N/NC(=O)c1cc(-c2cccn2C)n[nH]1	none
c1ccc(C2=NNC(=NC3CC3)SC2)cc1	PAD4 FP inh 22 | PAD4 confirm inactive
O=C(O)CSc1nc(C(F)(F)F)cc(=O)n1-c1ccccc1	none
Cc1cc2cc(CNC(=O)C(C)Oc3ccccc3)ccc2n1C (stereo not drawn)	PAD4 FP inh 29 | PAD4 confirm inactive
Cc1ccc(N=Cc2ccc(N(C)C)cc2)cc1	none
COC(=O)c1ccccc1NC(=O)C/C(C)=N/NC(=O)Cc1ccc(Cl)cc1	none (no result: RBBP9 inhibitor)
CCOc1ccc(NC(=O)CN(C)C(=O)CC2CC3CCC2C3)cc1OCC (stereo not drawn)	PAD4 FP inh 45 (no result: RBBP9 inhibitor) | PAD4 confirm inactive
C#CCOc1ccc(/C=C2/C(=O)N(c3cccc(C(=O)O)c3)N=C2C)cc1OC	PAD4 FP inh 39 (no result: RBBP9 inhibitor) | PAD4 confirm inactive
CC(=O)Nc1cccc(NC(=O)C(=O)NCC(c2ccco2)N2CCc3ccccc32)c1 (stereo not drawn)	none (no result: RBBP9 inhibitor)
Cc1ccc(C(NC(=O)Nc2ccccn2)C(Cl)(Cl)Cl)cc1F (stereo not drawn)	PAD4 FP inh 26 (no result: RBBP9 inhibitor) | PAD4 confirm inactive
O=C(OCCOc1cccc(Cl)c1)c1ccc2ncsc2c1	none (no result: RBBP9 inhibitor)
CC(C)(C)C(=O)N1CCN(c2ccnc3cc(Cl)ccc23)CC1	none (no result: RBBP9 inhibitor)
COc1ccc(C(=O)Nc2ccc(S(=O)(=O)Nc3cc(C)nc(C)n3)cc2)c(OC)c1	PAD4 FP inh 31 | PAD4 confirm 21
CCOc1ccc(CNC(=O)c2ccc(Sc3ccc(C)cc3)c(NC(C)=O)c2)cc1	none
COc1cc(/C=N/NC(=O)CSc2cc(C)c(Br)cc2C)ccc1O	none
Nc1ccc(-c2c3ccc(=O)cc-3oc3cc(O)ccc23)cc1C(=O)O	PAD4 FP inh 23 (no result: RBBP9 inhibitor) | PAD4 confirm 33
CC1=CC(C)(C)N2C(=O)C3(SCC(=O)N3c3ccc(O)cc3)c3cc(C)cc1c32 (stereo not drawn)	none
COc1ccc(C=Nc2cccnc2N)cc1	PAD4 FP inh 34 (no result: RBBP9 inhibitor) | PAD4 confirm inactive
CS(=O)(=O)c1ccc(C(=O)Nc2cccc(-c3nc4ccccc4[nH]3)c2)cc1	PAD4 FP inh 28 (no result: RBBP9 inhibitor) | PAD4 confirm inactive
COc1ccc(-c2cc(=O)oc3cc(OC(C)C(=O)NCCCn4ccnc4)ccc23)cc1 (stereo not drawn)	none (no result: RBBP9 inhibitor)
CN(CC(=O)Nc1ccc(F)cc1)C(=O)Cn1cnc2ccc(Cl)cc2c1=O	none (no result: Fam108B inh, RBBP9 inhibitor)
CCCCOc1ccc(N(CC(=O)NCc2ccccc2)C(=O)c2csnn2)cc1	none (no result: RBBP9 inhibitor)
COc1ccc(OC)c2[nH]c(=O)c(CCNC(=O)CC(C)C)cc12	PAD4 FP inh 50 | PAD4 confirm inactive
Cc1cc2cc(CNC(=O)c3ccc(S(=O)(=O)N4CCCCC4)cc3)ccc2n1C	PAD4 FP inh 31 | PAD4 confirm inactive
CC(C)c1ccc(N(C(=O)c2cc3ccccc3oc2=O)C2C=CS(=O)(=O)C2)cc1 (stereo not drawn)	PAD4 FP inh 17 | PAD4 confirm inactive
Oc1[nH]c2ccc(Br)cc2c1N=NC(=S)Nc1ccc(F)cc1	none

Bioassay records (PubChem BioAssay)
